Test results taken from ChEMBL document CHEMBL1123566, “Synthesis and cardiac electrophysiological activity of 2- and 3-[(substituted phenyl)alkyl]quinuclidines. Structure-activity relationships” (1987).
Values joined by “and” are separate entries in the source; they are usually repeats but may differ in a detail not shown here. Identical values can stand only once.

Experiments:
[1] = system: Canis familiaris; assay: Heart rate was determined by intraduodenal administration of two dosages of 10 mg/kg of compound in anesthetized dogs. Value was reported for experiment 1; assay type: functional, Canis lupus familiaris
In short: (§1)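 Anesthetized dogs; compound given intraduodenally, generally as two doses, the second a cumulative (high) dose. LV functional refractory period and conduction time measured 15, 30 and 45 min after dosing; heart rate and blood pressure measured during nonpacing intervals. Values are % change from control, given per individual animal. Active if FRP or CT prolonged by ≥12%.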

[2] = species on record: Canis familiaris; assay: In vitro electrophysiological evaluation in canine cardiac occurred is 100 uM; assay type: functional; settings: Canis lupus familiaris; Heart
[3] = system: Canis familiaris; assay: Conduction time was determined by intraduodenal administration of 10 mg/kg (low dose) of compound in anesthetized dogs. Value was reported for experiment 2; assay type: functional, Canis lupus familiaris; in short: as §1
[4] = system: Canis familiaris; assay: Left ventricular refractory period was determined by intraduodenal administration of 10 mg/kg (low dose) of compound in anesthetized dogs. Value was reported for experiment 1; assay type: functional, Canis lupus familiaris, Cardiac ventricle
In short: (§2)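 Anesthetized dogs received two intraduodenal doses, the second cumulative (low dose/high dose). Left ventricular FRP and CT were measured 15, 30 and 45 min after dosing. Heart rate and mean blood pressure were taken during nonpacing intervals. Values are percent change from control. The vehicle was 5% dextrose in water/tragacanth. Activity was defined as ≥12% prolongation of FRP or CT.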

[5] = system: Canis familiaris; assay: Heart rate was determined by intraduodenal administration of two dosages of 30 mg/kg of compound in anesthetized dogs. Value was reported for experiment 1; assay type: functional, Canis lupus familiaris; in short: as §1
[6] = species on record: Canis familiaris; assay: In vitro electrophysiological evaluation in canine cardiac ventricular muscle reported as maximum % change for functional refractory period (FRP) at 0.1-100 uM concentration range; concentration at which it occurred is 100 uM; parameters: species or system Canis lupus familiaris, Muscle tissue
In short: (§3)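 Canine right ventricle and papillary muscle strips in oxygenated Tyrode's solution, fitted with stimulating and recording electrodes. The extra-stimulus conduction-interval method was adapted for in vitro use. FRP and CT were read from a conduction-interval curve before and after various compound concentrations, and expressed as percent change from control. Compounds were taken from 10 mM deionized-water stock into Tyrode's. Each strip was used once as its own control.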

[7] = system: Canis familiaris; assay: Conduction time was determined by intraduodenal administration of 10 mg/kg (low dose) of compound in anesthetized dogs. Value was reported for experiment 1; assay type: functional, Canis lupus familiaris; in short: as §1
[8] = system: Canis familiaris; assay: Conduction time was determined by intraduodenal administration of 30 mg/kg (high dose) of compound in anesthetized dogs. Value was reported for experiment 1; assay type: functional, Canis lupus familiaris; in short: as §1
[9] = system: Canis familiaris; assay: Mean arterial blood pressure was determined by intraduodenal administration of two dosages of 10 mg/kg of compound in anesthetized dogs. Value was reported for experiment 1; assay type: functional, Canis lupus familiaris; in short: as §2
[10] = species on record: Canis familiaris; assay: In vitro electrophysiological evaluation in canine cardiac Purkinje fibres reported as % change for action potential duration at 10 uM at 0.1-100 uM concentration range; assay type: functional, Canis lupus familiaris, Purkinje fiber
In short: (§4)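 Canine cardiac Purkinje fibres, intracellular microelectrode recording, paced at a basic cycle length of 1 s. APD95 and Vmax read simultaneously. Compound: 10 mM stock in deionized water, diluted into Tyrode's solution, tested over the stated concentration range. Each fibre used once as its own control. Result is % change from control, given at 10 µM or as the maximum with its concentration. M = <10% decrease or an increase in Vmax.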

[11] = system: Canis familiaris; assay: Left ventricular refractory period was determined by intraduodenal administration of 30 mg/kg (high dose) of compound in anesthetized dogs. Value was reported for experiment 2; assay type: functional, Canis lupus familiaris, Cardiac ventricle; in short: as §2
[12] = species on record: Canis familiaris; assay: In vitro electrophysiological evaluation in canine cardiac Purkinje fibres reported as percent change Vmax at 10 uM at concentration range of 1-100 uM.; assay type: functional; settings: Canis lupus familiaris, Purkinje fiber; in short: as §4
[13] = species on record: Canis familiaris; assay: In vitro electrophysiological evaluation in canine cardiac ventricular muscle reported as % change for conduction time(CT) at 10 uM at 0.1-100 uM concentration range; Minimal (<10% decrease or increase in CT).; assay type: functional, Canis lupus familiaris, Muscle tissue
[14] = system: Canis familiaris; assay: Heart rate was determined by intraduodenal administration of two dosages of 10 mg/kg of compound in anesthetized dogs. Value was reported for experiment 2; assay type: functional, Canis lupus familiaris; in short: as §1
[15] = species on record: Canis familiaris; assay: In vitro electrophysiological evaluation in canine cardiac Purkinje fibres reported as maximum percent change Vmax concentration range of 0.1-100 uM; Minimal (<10% decrease or increase in V max).; assay type: functional; settings: Canis lupus familiaris; Purkinje fiber; in short: as §4
[16] = species on record: Canis familiaris; assay: (§5) In vitro electrophysiological activity in canine cardiac occurred is 10 uM; assay type: functional, Canis lupus familiaris, Heart
[17] = system: Canis familiaris; assay: Left ventricular refractory period was determined by intraduodenal administration of 30 mg/kg (high dose) of compound in anesthetized dogs. Value was reported for experiment 1; assay type: functional, Canis lupus familiaris, Cardiac ventricle; in short: as §2
[18] = species on record: Canis familiaris; assay: In vitro electrophysiological evaluation in canine cardiac ventricular muscle reported as % change for the functional refractory period (FRP) at 10 uM at concentration range of 0.1-100 uM; parameters: species or system Canis lupus familiaris, Muscle tissue; in short: as §3
[19] = species on record: Canis familiaris; assay: In vitro electrophysiological evaluation in canine cardiac ventricular muscle reported as maximum % change for conduction time(CT) at 0.1-100 uM concentration range; Minimal (<10% decrease or increase in CT).; assay type: functional, Canis lupus familiaris, Muscle tissue; in short: as §3
[20] = system: Canis familiaris; assay: Mean arterial blood pressure was determined by intraduodenal administration of two dosages of 30 mg/kg of compound in anesthetized dogs. Value was reported for experiment 1; assay type: functional, Canis lupus familiaris; in short: as §2
[21] = system: Canis familiaris; assay: Mean arterial blood pressure was determined by intraduodenal administration of two dosages of 30 mg/kg of compound in anesthetized dogs. Value was reported for experiment 2; assay type: functional, Canis lupus familiaris; in short: as §2
[22] = species on record: Canis familiaris; assay: In vitro electrophysiological evaluation in canine cardiac Purkinje fibres reported as % change for action potential duration at a concentration of 10 uM; assay type: functional, Canis lupus familiaris, Purkinje fiber; in short: as §4
[23] = system: Canis familiaris; assay: Conduction time was determined by intraduodenal administration of 30 mg/kg (high dose) of compound in anesthetized dogs. Value was reported for experiment 2; assay type: functional, Canis lupus familiaris; in short: as §1
[24] = species on record: Canis familiaris; assay: as §5; assay type: functional, Canis lupus familiaris, Heart; remark: listed apart in the source
[25] = system: Canis familiaris; assay: Heart rate was determined by intraduodenal administration of two dosages of 30 mg/kg of compound in anesthetized dogs. Value was reported for experiment 2; assay type: functional, Canis lupus familiaris; in short: as §1
[26] = system: Canis familiaris; assay: Mean arterial blood pressure was determined by intraduodenal administration of two dosages of 10 mg/kg of compound in anesthetized dogs. Value was reported for experiment 2; assay type: functional, Canis lupus familiaris; in short: as §2
[27] = system: Canis familiaris; assay: Left ventricular refractory period was determined by intraduodenal administration of 10 mg/kg (low dose) of compound in anesthetized dogs. Value was reported for experiment 2; assay type: functional, Canis lupus familiaris, Cardiac ventricle; in short: as §2
[28] = species on record: Canis familiaris; assay: In vitro electrophysiological evaluation in canine cardiac Purkinje fibres reported as percent change Vmax at 10 uM at concentration range of 0.1-100 uM; Minimal (<10% decrease or increase in V max).; assay type: functional, organism-based; settings: Canis lupus familiaris, Purkinje fiber; in short: as §4

## CC(=O)C(CC1C(=O)C2CCN1CC2)C(=O)c1ccc([N+](=O)[O-])cc1.Cl (stereo not drawn)
[1]
  HR: -11%
[2]
  Vmax: -24%
[3]
  CT: 9%
[4]
  LV FRP: 9%
[5]
  HR: -14%
[6]
  FRP: 23% and 30%
[7]
  CT: -3%
[8]
  CT: -3%
[9]
  Mean blood pressure: 10%
[10]
  APD95: 29%
[11]
  LV FRP: 22%
[12]
  Vmax: -18%
[13]
  CT: <10%
[14]
  HR: -36%
[15]
  Vmax: < 10%
[16]
  APD95: 29%
[17]
  LV FRP: 13%
[18]
  FRP: 21% and 28%
[19]
  CT: <10%
[20]
  Mean blood pressure: 12%
[21]
  Mean blood pressure: -30%
[22]
  APD95: 28%
[23]
  CT: 11%
[24]
  APD95: 28%
[25]
  HR: -32%
[26]
  Mean blood pressure: -39%
[27]
  LV FRP: 16%
[28]
  Vmax: < 10%
